Screening results deposited in PubChem by several laboratories.
TbHK1 inh: Trypanosoma brucei hexokinase 1 inhibitors, primary screen, biochemical, G6PDH-coupled NADH absorbance, MLSCN library; hexokinase 1 [Trypanosoma brucei]; recombinant TbHK1, G6PDH-coupled NADH A340; inhibition, % at 10 µM; 220,000 tested, 0.11% active; AID 1430, 2008;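 active means inhibition of 50% or more in the single-dose primary screen; inactive means inhibition below 50%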
HMGR II inh: inhibitors of E. faecalis class II HMGR, primary screen, biochemical, Enterococcus faecalis; 190,000 tested, 0.41% active; inhibition, % at 10 µM; HMG-CoA reductase (Enterococcus faecalis, mvaE); purified E. faecalis HMGR, NADPH absorbance 340 nm kinetic;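 active means inhibition above a set limit, the median over all tested compounds plus 3 SD, cut at about 9.5% in these data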;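 further: enzyme runs in reverse so mevalonate oxidation gives rising NADPH absorbance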
PGE2 EP2 inh: human EP2 receptor antagonists, primary screen, TR-FRET cAMP, C6 glioma cells; C6 glioma cells expressing human EP2; cells stimulated with saturating PGE2; inhibition, % at 25 µM; 260,000 tested, 0.52% active;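 active means percent inhibition above 40 after rounding to a whole number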;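 further: rat C6 glioma host cells with rolipram phosphodiesterase inhibitor present; the protocol text gives 20 µM as final concentration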
Target sequence (P43116 whole entry, looked up): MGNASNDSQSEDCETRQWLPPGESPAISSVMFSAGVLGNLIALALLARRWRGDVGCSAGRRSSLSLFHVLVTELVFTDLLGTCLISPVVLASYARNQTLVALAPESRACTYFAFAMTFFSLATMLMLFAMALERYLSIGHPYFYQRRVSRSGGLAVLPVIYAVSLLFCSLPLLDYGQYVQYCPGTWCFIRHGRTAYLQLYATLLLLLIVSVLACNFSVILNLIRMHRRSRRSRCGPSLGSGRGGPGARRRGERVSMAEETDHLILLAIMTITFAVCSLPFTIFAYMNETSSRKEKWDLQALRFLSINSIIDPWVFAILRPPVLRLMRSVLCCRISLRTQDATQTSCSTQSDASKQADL
MT stabilizer: microtubule stabilizers in HeLa cells, primary screen, imaging, high-content imaging; HeLa tubulin immunostaining HCS, 24 h; share of cells brighter than vehicle mean+2SD; % tubulin-high responders, % at 10 µM; 200,000 tested, 0.83% active;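 active means plate Z-score above 3 for both tubulin-high and condensed-nucleus cell shares, with cell loss under 80%, at 10 µM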;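 further: anti alpha tubulin signal scored within the nucleus-defined area of each cell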
EP2 mod: EP2 receptor modulators, cAMP readout, primary screen, cell-based, HTRF cAMP, PGE2 stimulation | EP2-expressing cells, cAMP HTRF FRET, PGE2 co-stimulation | induction, % at 25 µM | 260,000 tested, 0.83% active | AID 940, 2007;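 active means compounds whose cAMP rise, as percent of the full-agonist control response, exceeds 60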;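 further: rat C6 glioma line stably carrying human EP2 under a CMV promoter; the protocol text gives 20 µM as final concentration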
b-catenin transl: modulators of beta-catenin nuclear translocation, primary screen, imaging, HeLa cells, immunofluorescence, high-content | nuclear translocation activity, % at 5 µM | 190,000 tested, 0.3% active | AID 1665, 2009;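 active means nuclear translocation activity above 50% at 5 µM, with a well cell count of 50 or more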;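 further: per-cell ratio of nuclear to cytoplasmic median beta-catenin stain intensity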
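Test system: human HeLa cells, endogenous beta-catenin. Times: 24 h compound exposure, 37°C. Measured by: beta-catenin immunofluorescence imaging with DAPI.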
G6PDH ctr: Leuconostoc G6PDH inhibition, confirmation, counter-screen for TbHK1 inhibitor project, biochemical, DPI cherry-picked compounds, single concentration; shares compounds with TbHK1 inh; purified G6PDH, NADH absorbance, 1 h; inhibition, % at 10 µM; 210 tested, 7% active; AID 2516, 2010;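 active means at least 50% inhibition in the glucose-6-phosphate dehydrogenase coupled counterscreen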
TbHK1 rescreen: TbHK1 inhibitor retest, confirmation, biochemical, DPI cherry-picked primary actives. shares compounds with TbHK1 inh. recombinant TbHK1, G6PDH-coupled NADH A340 absorbance. inhibition, % at 10 µM. 210 tested, 10% active;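 active means inhibition of at least 50% in both of the two screening runs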
A number is an active result; - = inactive; . = not tested or not shown; ! = a repeat was not active. An excerpt weighted towards active compounds, which were near 2.4% of everything screened.

SMILES	TbHK1 inh	HMGR II inh	PGE2 EP2 inh	MT stabilizer	EP2 mod	b-catenin transl	G6PDH ctr	TbHK1 rescreen
CCOC(=O)Cc1cc(=O)n2[nH]c(-c3ccc(I)cc3)cc2n1	.	.	-	.	-	.	.	.
O=C(Nc1ccc(Cl)c(Cl)c1)c1ccc(Cn2c(=O)[nH]c3ccsc3c2=O)cc1	-	-	-	-	-	-	.	.
CN(C)c1ccc(C(=S)N2CCOCC2)cc1	69	-	-	-	-	-	-	-
Cc1ccc(S(=O)(=O)NNC(=S)NC(=O)c2ccc([N+](=O)[O-])cc2)cc1	78	-	-	-	-	-	-	-
Cc1ccccc1OCc1n(CC(=O)OC2CC(C)CCC2C(C)C)c2ccccc2[n+]1C (stereo not given)	76!	-	-	-	-	-	-	-
COc1ccccc1-c1nnn(CC#N)n1	52	-	-	-	-	-	-	-
COc1cc(CN2CCC(N3CCCCC3)CC2)cc(OC)c1	.	.	-	.	-	.	.	.
CCOC(=O)N1CCN(C(=O)C2CCN(S(=O)(=O)N3CCCC3)CC2)CC1	58	-	-	-	-	.	-	-
Cc1nn(CC(=O)N(Cc2cccnc2)C2CC2)c(=O)c2cc3sccc3n12	.	.	.	.	-	.	.	.
CC(=O)N1c2ccc(NC(=O)CCn3nc(C)c(C)c3C)cc2CC1C (stereo not given)	.	.	-	.	-	.	.	.
COc1ccc(C(NC(=O)C2CCCC2)c2nccn2C)cc1OC (stereo not given)	.	.	.	.	-	.	.	.
CCc1ccc(C2C(C(C)=O)=C(O)C(=O)N2CC(=O)OC)cc1 (stereo not given)	.	.	-	.	-	.	.	.
O=C(C1CCN(S(=O)(=O)c2cccc3nsnc23)CC1)N1CCc2ccccc2C1	54	-	.	-	-	-	-	-
Clc1ccc(-c2nnc(NC3=NCCCCC3)o2)cc1	50	-	-	-	-	-	-	-
COc1ccc(CNC(=O)C2CCN(C(=O)[C@@H](CC(C)C)NC(=O)OC(C)(C)C)CC2)cc1	56	-	-	-	-	-	-	-
CC1(C)CCCN(CC(O)c2ccc3c(c2)CCCN3S(C)(=O)=O)C1 (stereo not given)	.	.	-	.	-	.	.	.
O=C(Cc1c(F)cccc1Cl)Nc1nncs1	.	.	-	.	-	.	.	.
COc1ccc(C=O)cc1COc1c(F)c(F)cc(F)c1F	-	-	-	-	-	-	.	.
COc1c(NC(=O)CN2CCCCC2)cc(NC(=O)c2ccc(C)cc2)c(OC)c1C	.	.	-	.	-	.	.	.
CC(O)c1nc2ccc(Cc3ccc4nc(C(C)O)[nH]c4c3)cc2[nH]1 (stereo not given)	55	-	-	-	-	-	-	-
CCOC(=O)Cc1csc(NC(=O)CSc2nc3cc4c(cc3cc2C)OCCO4)n1	.	.	-	.	-	.	.	.
CC(C)c1nc2sc3c(NCc4ccccc4)ncnc3c2c2c1COC(C)(C)C2	-	-	-	-	-	.	.	.
COc1cc(-c2noc(CCC(=O)Nc3cccnc3)n2)cc(OC)c1OC	54	-	-	-	-	-	-	-
CSc1nc(-c2ccc(Cl)cc2)nn1S(=O)(=O)c1ccc(Cl)cc1	-	-	-	-	-	-	.	.
Cc1nn(Cc2ccc(C(=O)NC(C)(C)C)o2)c(C)c1Br	50	-	-	-	-	-	-	-
SMILES	TbHK1 inh	HMGR II inh	PGE2 EP2 inh	MT stabilizer	EP2 mod	b-catenin transl	G6PDH ctr	TbHK1 rescreen
COc1ccc2nc(Cl)c(CNCc3ccccc3F)c(N3CCOCC3)c2c1	.	.	-	.	-	.	.	.
Cc1c(NC(=O)CC(=O)Nc2c(C)n(C)n(-c3ccccc3)c2=O)c(=O)n(-c2ccccc2)n1C	74	-	-	-	-	-	-	-
Cc1c(Cl)cccc1N1C(=O)C2ON(c3ccccc3)C(c3cccnc3)C2C1=O (stereo not given)	51	-	-	-	-	-	-	-
CC1(C)Cc2c(C#N)c(N)sc(=S)c2CO1	73	-	-	-	-	-	101	68
CCN(CCCNC(=O)CC(C(=O)N1CCc2ccccc21)n1ccnc1)c1ccccc1 (stereo not given)	56	-	-	-	-	-	-	-
c1cncc(CSc2nnc3ccc(-c4cccs4)nn23)c1	-	-	-	-	-	-	.	.
Cn1c(=O)c2cc(S(=O)(=O)NC3C4CCCCC43)ccc2n(C)c1=O (stereo not given)	.	.	-	.	-	.	.	.
CC(C)(C)OC(=O)NCC(=O)NCC(=O)OCc1ccccc1	53	-	-	-	-	-	-	-
Cn1c(N2CCC(C(=O)NCCN3CCOCC3)CC2)nc2ccccc21	.	.	-	.	-	.	.	.
CSc1nc(Cc2ccc(Cl)cc2)nc2ccccc12	-	-	-	-	-	-	.	.
Cc1cc(Cl)ccc1OCCCC(=O)NCCN1CCOCC1	.	.	-	.	-	.	.	.
Nc1nonc1-c1nc2ccccc2n1CC(=O)N/N=C\c1ccc(-c2ccc(Cl)cc2)o1	52	-	-	-	-	-	108	-
COc1ccc(NC2=NC3(CCCCC3)N=C(N)N2)cc1	62	-	-	-	-	-	-	-
COC(=O)c1ccc(NC(=O)CSc2nnc3cc(C)c4cc(C)cc(C)c4n23)cc1	.	.	-	.	-	.	.	.
COc1ccc(C2(C(=O)N3CCC(n4nc(C5CC5)ccc4=O)CC3)CC2)cc1	.	.	.	.	-	.	.	.
CCn1nc(C)c(CCC(=O)N2CCCC(n3nc(-c4ccco4)ccc3=O)C2)c1C (stereo not given)	.	.	.	.	-	.	.	.
CCNC(=O)CC[C@H](N)C(=O)O	.	.	-	.	-	.	.	.
CCC(=O)NC(c1cccs1)c1cc([N+](=O)[O-])c2cccnc2c1O (stereo not given)	52	-	-	-	-	.	-	-
S=C(NNc1ccnc2cc(Cl)ccc12)Nc1ccc(Cl)cc1Cl	61	.	-	.	-	-	109	60
CC1SCC(NC(=O)c2ccc(Cl)cc2)CS1 (stereo not given)	51	.	-	.	-	-	-	-
CC(C)C(=O)N1CCN(c2ccccc2NC(=O)c2ccc(C#N)cc2F)CC1	-	-	-	-	-	-	.	.
O=C(O)/C=C/c1cccc(NC(=O)c2ccc(Cl)cc2)c1	-	-	-	-	-	-	.	.
CCC1Oc2ccccc2N(CC(=O)Nc2ccccc2OC)C1=O (stereo not given)	51	-	-	-	-	-	-	-
